Experimental data reported in the RNAGym collection of RNA variant scans (doi:10.1002/anie.201605470).

B1: Osa-1-4 twister ribozyme (parent)
chain: CCGCCUAACACUGCCAAUGCCGGUCCCAAGCCCGGAUAAAAGUGGAGGGGGCGG

Variants of: B1
Assay: self-cleavage, relative activity (ratio to wild type); higher = more cleavage; co-transcriptional
Method in brief: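 The 48 positions downstream of the cleavage site in a 54-nucleotide Oryza sativa twister ribozyme template were synthesised at 97 % wild-type base and 1 % of each other base. The template was transcribed in vitro at 37 °C for 2 h, with self-cleavage allowed during transcription. Reads with or without upstream sequence after deep sequencing marked cleavage status, and relative activity is fraction cleaved normalised to wild type.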

| Variant | self-cleavage |
| --- | --- |
| CCGCCUAACACUGCCAAUGCCGGUCCCCAGCCCGGAUAAAGGUGGAGGGGGCGG [A28C A41G] | 0.82 |
| CCGCCUAACACUGCCAAUGCCGGUCCCCAGCCCGGAUAAAUGUGGAGGGGGCGG [A28C A41U] | 0.98 |
| CCGCCUAACACUGCCAAUGCCGGUCCUAAGCCCGGAUAAAAGUGGAGGGCGCGG [C27U G50C] | 0.09 |
| CCGCCUAACACUGCCAAUGCCGGUCCUAAGCCCGGAUAAAAGUGGAGGGUGCGG [C27U G50U] | 0.12 |
| CCGCCUAACACUGCCAAUGCCGGUCCUAAGCCCGGAUAAAAGUGGAGGGAGCGG [C27U G50A] | 0.18 |
| CCGCCUAACACUGCCAAUGCCGGUCCCCAGCCCGGAUAAUAGUGGAGGGGGCGG [A28C A40U] | 0.55 |
| CCGCCUAACACUGCCAAUGCCGGUCCCCAGCCCGGAUAAGAGUGGAGGGGGCGG [A28C A40G] | 0.68 |
| CCGCCUAACACUGCCAAUGCCGGUCCCCAGCCCGGAUAACAGUGGAGGGGGCGG [A28C A40C] | 0.08 |
| CCGCCUAACACUGACAAUGCCGGUCCCCAGCCCGGAUAAAAGUGGAGGGGGCGG [A28C C14A] | 0.09 |
| CCGCCUAACACUGGCAAUGCCGGUCCCCAGCCCGGAUAAAAGUGGAGGGGGCGG [A28C C14G] | 0.17 |
| CCGCCUAACACUGUCAAUGCCGGUCCCCAGCCCGGAUAAAAGUGGAGGGGGCGG [A28C C14U] | 0.46 |
| CCGCCUAACACUGCCAAUGCUGGUCCCCAGCCCGGAUAAAAGUGGAGGGGGCGG [A28C C21U] | 1 |
| CCGCCUAACACUGCCAAUGCGGGUCCCCAGCCCGGAUAAAAGUGGAGGGGGCGG [A28C C21G] | 0.09 |
| CCGCCUAACACUGCCAAUGCAGGUCCCCAGCCCGGAUAAAAGUGGAGGGGGCGG [A28C C21A] | 0.53 |
| CCGCCUAACACUGCCAAUGCCGGUCCCCAGCCUGGAUAAAAGUGGAGGGGGCGG [A28C C33U] | 0.86 |
| CCGCCUAACACUGCCAAUGCCGGUCCCCAGCCGGGAUAAAAGUGGAGGGGGCGG [A28C C33G] | 0.07 |
| CCGCCUAACACUGCCAAUGCCGGUCCCCAGCCAGGAUAAAAGUGGAGGGGGCGG [A28C C33A] | 0.12 |
| CCGCCUAACACGGCCAAUGCCGGUCCUAAGCCCGGAUAAAAGUGGAGGGGGCGG [C27U U12G] | 0.07 |
| CCGCCUAACACAGCCAAUGCCGGUCCUAAGCCCGGAUAAAAGUGGAGGGGGCGG [C27U U12A] | 0.1 |
| CCGCCUAACACCGCCAAUGCCGGUCCUAAGCCCGGAUAAAAGUGGAGGGGGCGG [C27U U12C] | 0.07 |
| CCGCCUAACACUGCCAAUGCCGGUCCGCAGCCCGGAUAAAAGUGGAGGGGGCGG [A28C C27G] | 0.05 |
| CCGCCUAACACUGCCAAUGCCGGUCCACAGCCCGGAUAAAAGUGGAGGGGGCGG [A28C C27A] | 0.09 |
| CCGCCUAACACUGCCAAUGCCGGUCCUCAGCCCGGAUAAAAGUGGAGGGGGCGG [A28C C27U] | 0.11 |
| CCGCCUAACACUGCCAAUGCCGGUCCCCAGCCCGGAUAAAAGUGGAGGGGGCGG [A28C] | 1 |
| CCGCCUAACACUGCCAAUGCCGGUCCUAAGCCCGGAUAAAAGUGGAGGGGGCGC [C27U G54C] | 0.12 |

| Variant | self-cleavage |
| --- | --- |
| CCGCCUAACACUGCCAAUGCCGGUCCUAAGCCCGGAUAAAAGUGGAGGGGGCGU [C27U G54U] | 0.31 |
| CCGCCUAACACUGCCAAUGCCGGUCCUAAGCCCGGAUAAAAGUGGAGGGGGCGA [C27U G54A] | 0.14 |
| CCGCCUAACACUGCCAAUGCCGGUCCCCAGCCCGGUUAAAAGUGGAGGGGGCGG [A28C A36U] | 1.02 |
| CCGCCUAACACUGCCAAUGCCGGUCCCCAGCCCGGCUAAAAGUGGAGGGGGCGG [A28C A36C] | 0.64 |
| CCGCCUAACACUGCCAAUGCCGGUCCCCAGCCCGGGUAAAAGUGGAGGGGGCGG [A28C A36G] | 1 |
| CCGCCUAGCACUGCCAAUGCCGGUCCCCAGCCCGGAUAAAAGUGGAGGGGGCGG [A28C A8G] | 0.17 |
| CCGCCUAUCACUGCCAAUGCCGGUCCCCAGCCCGGAUAAAAGUGGAGGGGGCGG [A28C A8U] | 0.1 |
| CCGCCUACCACUGCCAAUGCCGGUCCCCAGCCCGGAUAAAAGUGGAGGGGGCGG [A28C A8C] | 0.09 |
| CCGCCUAACACUGCCAAUGCCGGUCCUAAGCCCGGAUAAAAGUGGAGGGGGCUG [C27U G53U] | 0.08 |
| CCGCCUAACACUGCCAAUGCCGGUCCUAAGCCCGGAUAAAAGUGGAGGGGGCCG [C27U G53C] | 0.05 |
| CCGCCUAACACUGCCAAUGCCGGUCCUAAGCCCGGAUAAAAGUGGAGGGGGCAG [C27U G53A] | 0.12 |
| CCGCCUAACACUGCCAAAGCCGGUCCUAAGCCCGGAUAAAAGUGGAGGGGGCGG [C27U U18A] | 0.24 |
| CCGCCUAACACUGCCAACGCCGGUCCUAAGCCCGGAUAAAAGUGGAGGGGGCGG [C27U U18C] | 0.21 |
| CCGCCUAACACUGCCAAGGCCGGUCCUAAGCCCGGAUAAAAGUGGAGGGGGCGG [C27U U18G] | 0.37 |
| CCGCCUAACACUGCAAAUGCCGGUCCCCAGCCCGGAUAAAAGUGGAGGGGGCGG [A28C C15A] | 0.35 |
| CCGCCUAACACUGCUAAUGCCGGUCCCCAGCCCGGAUAAAAGUGGAGGGGGCGG [A28C C15U] | 0.33 |
| CCGCCUAACACUGCGAAUGCCGGUCCCCAGCCCGGAUAAAAGUGGAGGGGGCGG [A28C C15G] | 0.32 |
| CCGCCUAACACUACCAAUGCCGGUCCCCAGCCCGGAUAAAAGUGGAGGGGGCGG [A28C G13A] | 0.11 |
| CCGCCUAACACUGCCAAUGCCGGUCCCCAGCCCGGAUACAAGUGGAGGGGGCGG [A28C A39C] | 0.93 |
| CCGCCUAACACUGCCAAUGCCGGUCCCCAGCCCGGAUAGAAGUGGAGGGGGCGG [A28C A39G] | 0.99 |
| CCGCCUAACACUGCCAAUGCCGGUCCCCAGCCCGGAUAUAAGUGGAGGGGGCGG [A28C A39U] | 1 |
| CCGCCUAACACUGCCAAUGCCGGGCCUAAGCCCGGAUAAAAGUGGAGGGGGCGG [C27U U24G] | 0.01 |
| CCGCCUAACACUGCCAAUGCCGGACCUAAGCCCGGAUAAAAGUGGAGGGGGCGG [C27U U24A] | 0.04 |
| CCGCCUAACACUGCCAAUGCCGGCCCUAAGCCCGGAUAAAAGUGGAGGGGGCGG [C27U U24C] | 0.06 |
